# Reference: ChEMBL document CHEMBL5724801, “EUbOPEN Chemogenomics Library - Multiplex” (2024)
# Values joined by “and” are separate entries in the source; they are usually repeats but may differ in a detail not shown here. Equal entries are not always repeated.
# Tested on: Fibroblast
# Test: Multiplex assay against human fibroblast
# Assay type: toxicity, cell-based
# Outline: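 Cells were classed with CellPathfinder machine-learning gating, first as Hoechst high-intensity objects or normal cells, then (normal cells) as healthy, pyknosed or fragmented nuclei, and finally (pyknosed cells) as mitotic or apoptotic. Staining of live cells at seeding used Hoechst33342, BioTracker Green Microtubule Cytoskeleton Dye, MitoTracker Red and Annexin V Alexa Fluor 680, with imaging on a CQ1 microscope at 37°C and 5% CO2 after compound addition. Tubulin, mitochondrial-mass and membrane-permeability phenotypes are per cents of healthy-nucleus cells.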
# [1] = 12 h, 1 µM, compound concentration 1 uM
# [2] = 12 h, 10 µM, compound concentration 10 uM
# [3] = 24 h, 1 µM, compound concentration 1 uM
# [4] = 24 h, 10 µM, compound concentration 10 uM
# [5] = 48 h, 1 µM, compound concentration 1 uM
# [6] = 48 h, 10 µM, compound concentration 10 uM
smiles,measurement,setting,value
Br.CS(=O)(=O)Nc1c(O)ccc2c1CCCC2C1=NCCN1 (centres undefined),Population Apoptotic (%),[1],17% and 31%
same,Population Healthy Nuclei (%),[1],76% and 47%
same,Population Hoechst High Intensity Objects (%),[1],1% and 8%
same,Population Membrane Permeable-Phenotype (%),[1],0% and 7%
same,Population Mitochondria Different-Phenotype (%),[1],5% and 8%
same,Population Mitotic Cells (%),[1],82% and 68%
same,Population Normal (%),[1],98% and 91%
same,Population Pyknosed Nuclei (%),[1],14% and 19%
same,Population Tubulin-Different-Phenotype (%),[1],20% and 38%
same,Total Cell Count,[1],167 and 192
same,Population Apoptotic (%),[2],38% and 33%
same,Population Fragmented Nuclei (%),[2],20% and 38%
same,Population Healthy Nuclei (%),[2],47% and 45%
same,Population Hoechst High Intensity Objects (%),[2],6% and 0%
same,Population Mitochondria Different-Phenotype (%),[2],7% and 5%
same,Population Mitotic Cells (%),[2],61% and 66%
same,Population Normal (%),[2],93% and 99%
same,Population Pyknosed Nuclei (%),[2],31% and 16%
same,Population Tubulin-Different-Phenotype (%),[2],21% and 43%
same,Total Cell Count,[2],148 and 129
same,Population Apoptotic (%),[3],56% and 33%
same,Population Fragmented Nuclei (%),[3],12% and 25%
same,Population Healthy Nuclei (%),[3],77% and 60%
same,Population Hoechst High Intensity Objects (%),[3],1% and 7%
same,Population Membrane Permeable-Phenotype (%),[3],0% and 2%
same,Population Mitochondria Different-Phenotype (%),[3],3% and 7%
same,Population Mitotic Cells (%),[3],43% and 66%
same,Population Normal (%),[3],98% and 92%
same,Population Pyknosed Nuclei (%),[3],10% and 14%
same,Population Tubulin-Different-Phenotype (%),[3],16% and 41%
same,Total Cell Count,[3],159 and 180
same,Population Apoptotic (%),[4],48% and 41%
same,Population Fragmented Nuclei (%),[4],16% and 41%
same,Population Healthy Nuclei (%),[4],60% and 44%
same,Population Hoechst High Intensity Objects (%),[4],3% and 0%
same,Population Membrane Permeable-Phenotype (%),[4],0% and 10%
same,Population Mitochondria Different-Phenotype (%),[4],2% and 10%
same,Population Mitotic Cells (%),[4],51% and 58%
same,Population Normal (%),[4],96% and 99%
same,Population Pyknosed Nuclei (%),[4],23% and 13%
same,Population Tubulin-Different-Phenotype (%),[4],24% and 41%
same,Total Cell Count,[4],148 and 130
same,Population Apoptotic (%),[5],57% and 38%
same,Population Fragmented Nuclei (%),[5],14% and 26%
same,Population Healthy Nuclei (%),[5],76% and 61%
same,Population Hoechst High Intensity Objects (%),[5],4% and 5%
same,Population Membrane Permeable-Phenotype (%),[5],4% and 0%
same,Population Mitochondria Different-Phenotype (%),[5],3% and 9%
same,Population Mitotic Cells (%),[5],42% and 61%
same,Population Normal (%),[5],95% and 94%
same,Population Pyknosed Nuclei (%),[5],8% and 12%
same,Population Tubulin-Different-Phenotype (%),[5],24% and 41%
same,Total Cell Count,[5],167 and 177
same,Population Apoptotic (%),[6],61% and 33%
same,Population Fragmented Nuclei (%),[6],22% and 48%
same,Population Healthy Nuclei (%),[6],61% and 44%
same,Population Hoechst High Intensity Objects (%),[6],6% and 1%
same,Population Membrane Permeable-Phenotype (%),[6],1% and 3%
same,Population Mitochondria Different-Phenotype (%),[6],2% and 9%
same,Population Mitotic Cells (%),[6],38% and 66%
same,Population Normal (%),[6],93% and 98%
same,Population Pyknosed Nuclei (%),[6],15% and 7%
same,Population Tubulin-Different-Phenotype (%),[6],21% and 45%
same,Total Cell Count,[6],145 and 127
